Assay results taken from ChEMBL document CHEMBL4513216, “Probing the Open Global Health Chemical Diversity Library for Multistage-Active Starting Points for Next-Generation Antimalarials” (ACS Infect Dis, 2020).

Experiment: Toxicity liver stage against HepG2, at 10uM
Type: cell-based
Parameters: test concentration 10 uM, cell line HepG2-A16-CD81EGFP
Details: human, HepG2-A16-CD81EGFP cells; read-out: INHIBITION
Outline: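 Uninfected HepG2-A16-CD81EGFP cells, 3 × 10^3 per well, 1536-well, plated on prespotted compound at 10 μM final, parasite-free screening media added to match infected plates; puromycin 10 μM positive, DMSO 0.5% negative; run in parallel with 48 h PbLuc assay at 37 °C, 5% CO2; viability by CellTiter-Glo luminescence, normalized to controls.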

SMILES | cytotoxicity at 10 µM [%]
Cc1ncccc1C(=O)Nc1cccc(OCC(F)F)n1 | -7.79
Cc1nc(C(C)(C)C)sc1C(=O)NCCn1cccn1 | -3.17
Cc1nc(CN2C[C@@H]3CN(C(=O)c4ccoc4C)C[C@@H]3C2)cs1 | -144
COC(=O)c1cccn1C1CCN(CCN2C(=O)CCC2=O)CC1 | 0.207
CO[C@@]1(C)C[C@@H](O)C12CCN(C(=O)c1ccccc1C(C)=O)CC2 | 3.51
Cc1ccccc1C(=O)Nc1ccc(OC2CCN(C)CC2)cc1 | -1.57
CCOC(=O)N1CCC(NC(C)c2ccccc2-n2cccn2)CC1 (stereo not given) | -7.28
O=C(NC[C@H]1CCCC[C@H]1O)c1cccc2[nH]c(-c3cccs3)nc12 | -6.95
Cc1cc(C(=O)NCc2ccccn2)no1 | -9.95
Cc1nc(Nc2nncs2)cc(C2CCCN2)n1 (stereo not given) | -1.03
CCOc1ccc(C#N)cc1NC(=O)N1CCC(N2CCCC2)C1 (stereo not given) | -7.35
COc1ccc(CN(C)C(=O)Cc2c(C)nn(C)c2C)cc1F | 17
O=C(CCC1CCCN(C(=O)CCN2CCCCO2)C1)N1CCCC1 (stereo not given) | 2.11
Cc1c(C2NC3(CCCC3)C(=O)N2CC2CC2)cc(C#N)n1C (stereo not given) | -1.99
CN1CCN(CC2CC2)C(=O)c2cnc(N3CCCCC3)nc21 | 4.84
CC(NC(=O)c1cccs1)C(=O)NS(=O)(=O)Cc1ccc(C#N)cc1 (stereo not given) | 5.29
CCS(=O)(=O)CCn1ccc(NC(=O)CCc2cccc(C)c2)n1 | 2.94
CCCc1n[nH]c(C2CN(CCNS(C)(=O)=O)CCO2)n1 (stereo not given) | -0.975
Cc1ncccc1CNCC1CCN(CCO)CC1 | -22.5
O=C(Cn1nnn(-c2cccs2)c1=O)N(CC1CCOC1)C1CC1 (stereo not given) | -39.9
CSc1ccc(-c2nc(CN3CCC(NC(C)=O)CC3)c(C)o2)cc1 | -2.76
O=C(Nc1ncn(CC(=O)N2CCCCCC2)n1)C1CCCO1 (stereo not given) | -4.56

SMILES | cytotoxicity at 10 µM [%]
CS(=O)(=O)NC[C@H]1OC[C@H]2CN(Cc3ccsc3)CC[C@H]21 | 5.29
COc1cccc(C2CCN2C(=O)c2cc(C(C)C)on2)c1 (stereo not given) | -2.96
O=C(c1cc(-n2cnnn2)ccc1Cl)N1CCN(c2ccccc2)CC1 | 11.3
CC(=O)Nc1ccc(S(=O)(=O)Nc2c(F)cccc2F)cc1 | 12.6
CC(=O)NCc1cccc(-n2ccnc2-c2cccc(C(=O)O)c2)c1 | -2.29
CC1CCN(CCNC(=O)C2CCN(C(=O)C(C)(C)C)CC2)CC1 | 6.81
CCc1cnc(CN(C)C2CCN(CCNS(=O)(=O)CC)C2)o1 (stereo not given) | 8.94
OCCn1cc(CN2CCN(CCOc3ccccc3)CC2)cn1 | -8.43
CSc1ncccc1C(=O)N1C[C@@H]2CC[C@H]1CN(CC(=O)N(C)C)C2 | 2.9
CN(C)C(=O)N1C[C@H]2CC[C@@H](C1)N(C/C=C/c1ccc(F)cc1)C2 | -0.545
O=C(CCNC(=O)c1ccccc1F)NCCNc1cccnc1 | -7.55
Cc1ccc(C(C)NC(=O)N2CCNC(=O)CC2)cc1F (stereo not given) | 18.9
COCc1csc(NC(=O)NCc2ccccn2)n1 | 11.3
O=C1NC2(CCN(C(=O)c3ccc(Cl)cc3)CC2)CC1c1ccccc1 (stereo not given) | -12.2
COCC(=O)N1CCCC2(CCN(Cc3cccc(C)n3)C2=O)C1 (stereo not given) | -0.559
CCOCC(=O)N1CCc2c(CN(C)C)nn(C(C)C)c2C1 | -2.63
COCCn1cnc2ccc(NC(=O)C3CC3)cc2c1=O | -7.89
CC(NC(=O)CN(C)S(C)(=O)=O)c1ccc(F)cc1 (stereo not given) | -4.36
CCS(=O)(=O)CCNC(=O)NC(C)c1cc(C)sc1C (stereo not given) | -3.4
CCC(CC)NCC(c1ccccn1)N1CCOCC1 (stereo not given) | -44.8
Cc1cc(CN(C)C(=O)CN2CC3(CCNCC3)OC2=O)no1 | 3.19
Cc1cc(NC(=O)CN2CCCC2c2c(C)nn(C)c2C)on1 (stereo not given) | -2.9

SMILES | cytotoxicity at 10 µM [%]
CCC1CCCCN1C(=O)CCn1cnc2sccc2c1=O (stereo not given) | -9.79
COc1ccc(C(=O)NS(=O)(=O)c2cncc(Br)c2)cc1 | -1.91
Cc1ccc(CCNC(=O)Nc2cc(C(F)(F)F)c[nH]c2=O)o1 | -11.9
COC1CCN(C(=O)c2ccccc2NCc2cccnc2)CC1 | -7.22
O=C(O)[C@]12CCCN(Cc3ccco3)C[C@H]1CN(c1ncccn1)C2 | 7.34
O=C(N1CCOCC1)[C@@]12CCO[C@@H]1CCN(CC1CCC1)C2 | 11.1
CCc1c(O)nc2nc(N3CCCC3)nn2c1C | 10
Cc1ccc(C(=O)N2CCN(Cc3ccc(C#N)cc3)CC2)n1C | -9.65
COCc1ccccc1CNc1nnc(C)c(C)c1C#N | -2.48
Cc1ccc(CCNC(=O)NCc2cccc(OC(F)F)c2)cn1 | -2.66
Cn1cnc(S(=O)(=O)N2C[C@H]3CC[C@@H](C2)N(Cc2cscn2)C3=O)c1 | -20.2
CSc1ccc(S(=O)(=O)N2CCCCC2CCNC(C)=O)cc1 (stereo not given) | -9.61
CN(C)Cc1ccc(C2CCCCN2C(=O)c2ncccc2O)cc1 (stereo not given) | -6.59
Cn1ccnc1CN1CCCN(C(=O)c2cccc(CC#N)c2)CC1 | -2.13
COC(=O)CCC(=O)N1CCCC2(CCCN2Cc2cccc(F)c2)C1 (stereo not given) | -104
Cc1nn(CC(=O)N2CCN(c3ccncc3)CC2)c(C)c1Cl | -17.8
CNC(=O)[C@@]12CCO[C@@H]1CCN(Cc1cccc(C)c1)C2 | -78.4
O=C(c1cnccn1)N1CCN2C[C@H](OCc3ccccc3F)C[C@H]2C1 | -2.16
CS(=O)(=O)NCc1cncc2c1CCN(C(=O)N1CCCC1)C2 | 12.8
CC(C)C1CN(C(=O)c2ccc3nccnc3c2)CCS1 (stereo not given) | 5.02
Cc1cc(Br)ccc1NCc1ccc(C(=O)N(C)C)[nH]1 | 5.68
NC(=O)c1sc2ccccc2c1C1CCN(S(=O)(=O)N2CCOCC2)C1 (stereo not given) | 11.8

SMILES | cytotoxicity at 10 µM [%]
CSCCC(=O)N1CCCC(n2ccnc2)C1 (stereo not given) | -6.28
COc1ncccc1C(=O)N1CC[C@]2(C[C@@H](Oc3cccnc3)CO2)C1 | 4.43
CC(C)Oc1cccc2c1c(NC(=O)CN(C)C)nn2CC(F)(F)F | -9.69
Cc1ccc(-n2ncc(C(=O)NCC3CCS(=O)(=O)C3)c2C)cc1 (stereo not given) | -9.01
CCN(C)C[C@@H]1CN(S(=O)(=O)c2cccc(Cl)c2)C[C@@H]1CO | -8.3
CNCc1n[nH]c(=O)n1-c1cccc(Cl)c1Cl | 0.396
CCc1nc(CCNc2ncccn2)sc1C | 14.4
CC(=O)N1CCCC2(CCN(c3nncs3)C2)C1 (stereo not given) | -103
COc1cccc(CC(=O)N2CCCSCC2CN2CCCC2)c1 (stereo not given) | -1.42
Cc1cc(C(=O)N2CCN(Cn3cc(Cl)cn3)CC2)on1 | -6.81
O=C(c1cccs1)N1CCOCC2(C1)CN(c1ccccc1)C(=O)CO2 (stereo not given) | -0.756
COc1ccc(OC)c2c(C)cc(N(C)Cc3cc(C)on3)nc12 | 1.42
CCS(=O)(=O)Nc1ccc2oc(C)c(C(C)=O)c2c1 | 7.13
OC1(CNCc2ccc(F)c(C(F)(F)F)c2)CCOC1 (stereo not given) | 9.21
CNC(=O)COc1ccc(CNc2c(Cl)cccc2C#N)cc1 | -55.9
CCC(C)(NCC(=O)NC(=O)NC)c1nccs1 (stereo not given) | 7.77
COc1ccc(CN2C[C@@H]3OCCN(C)[C@@H]3C2)cc1 | -74.8
CN1CCN(c2ccc(F)cc2NC(=O)NCc2ccon2)CC1 | -6.84
CC(C)n1cc(-c2c(C#N)c(N)nc3c2COCC3)cn1 | 17.2
Clc1snnc1CN1CCCC(Cn2cncn2)C1 (stereo not given) | -7.67
O=C(NCC1(c2ccc(F)cc2)CCC1)N1CCC2(C1)OCCO2 | 2.58
O=C(c1ccccn1)N1CCC2(COc3ncccc3S(=O)(=O)N2)C1 (stereo not given) | 8.96

SMILES | cytotoxicity at 10 µM [%]
COc1ccc(N(Cc2ccco2)C(=O)C2CCOC2)cc1F (stereo not given) | -10.8
Cn1cc(C(=O)N2CCCC(c3ccncc3)C2)cn1 (stereo not given) | -13
CN(C)C(=O)COC1COC2(CCN(c3cccc(F)c3)CC2)C1 (stereo not given) | -66
CCC(C)N(Cc1cccnc1)C(=O)CCSC (stereo not given) | 0.305
O=C(NCCn1ccnc1-c1cc2n(n1)CCNC2)c1ccc(F)cc1 | -16.9
CCC(NCc1ccccc1C)c1ccccc1OCC(=O)NC (stereo not given) | 16.9
CCn1cc(Br)c(C(=O)NCc2ccccc2)n1 | 7.61
Cc1cc(-n2cncn2)ccc1C(=O)Nc1ccc(N2CCCC2)cn1 | 7.26
Cc1nnc(NC(=O)CN(C)C2CCCN(c3cccnn3)C2)s1 (stereo not given) | -5.64
CCN1CCN(S(=O)(=O)c2cc(C)c(Cl)cc2C)CC1 | -3.89
CN1CC[C@H](N(Cc2ccccc2)Cc2ccccc2)C[C@H](O)C1 | -5.96
N#Cc1cccc(C(=O)N2CC[C@H]3[C@H]2CCN3CC2CCOCC2)c1 | -77
O=C(c1cccnc1)N1C[C@H]2CN(Cc3cccc(F)c3)C(=O)[C@H]2C1 | -78.9
c1cc2c(cc1CN1CC[C@H]3CO[C@H](CN4CCCC4)[C@H]3C1)OCO2 | 0.355
Cc1ccc(N2CC[C@H]3O[C@@H](C(=O)N4CCCO4)CC[C@H]32)nn1 | 0.908
Fc1ccc(OC2CCN(Cc3nnc(-c4ccco4)o3)CC2)cc1 | -2.56
Cc1cccc(-c2nnn3c2COC(CNCc2nccs2)C3)c1 (stereo not given) | 4.51
CC(C)(C)c1cnc(CN2CCCS2(=O)=O)o1 | 2.07
O=C(CN1CCCCC1C1OCCO1)Nc1ccc(F)c(F)c1 (stereo not given) | -3.53
O=C(Cc1c[nH]c2ncccc12)NCC(O)c1ccsc1 (stereo not given) | 5.46
COc1ccccc1CCNC(=O)N(C)C(C)CS(C)(=O)=O (stereo not given) | -48.8
CSCC1CCCN(c2ncnc3oc(C)nc23)C1 (stereo not given) | 4.03
